Experiments:
RAW264.7 [1] = experiment: Inhibition of LPS-induced NO production in mouse RAW264.7 cells by Griess assay; format: functional, cell-based
Outline: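 RAW 264.7 mouse macrophages were seeded at 1 × 10^5 cells/well and left to adhere 2 h at 37 °C in 5% CO2. Nitrite accumulated in the supernatant was measured with Griess reagent, and IC50 values were derived. Hydrocortisone served as positive control.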

RAW264.7 [2] = experiment: Cytotoxicity against mouse RAW264.7 cells by MTT assay; format: cell-based

In the case of `Cc1coc2c1C(=O)[C@]1(O)[C@@H](C)CC[C@H]1C(CO)=C2`, the IC50 (RAW264.7 [1]) is reported as 47.7 µM and the Activity (RAW264.7 [2]) is reported as “Non-toxic”.
In the case of `CC1=CC(=O)C[C@@H]2[C@H]1CC[C@@]2(C)O`, the IC50 (RAW264.7 [1]) is reported as 77.9 µM and the Activity (RAW264.7 [2]) is reported as “Non-toxic”.
With `CC1=C2C[C@H]3[C@@](C)(O)CC[C@@]34O[C@@]2(C[C@@]4(C)O)OC1=O` the IC50 (RAW264.7 [1]) was 8.5 µM and the Activity (RAW264.7 [2]) was “Non-toxic”.
In the case of `CC1=CC(=O)[C@@H]2C[C@@H]3[C@@](C)(O)CC[C@]13OC2(C)C`, the IC50 (RAW264.7 [1]) is reported as 79.8 µM and the Activity (RAW264.7 [2]) is reported as “Non-toxic”.
With `CC(C)=C1C[C@]2(O)[C@@H](C)CC[C@@H]2[C@@](C)(O)CC1=O` the IC50 (RAW264.7 [1]) was 89.2 µM and the Activity (RAW264.7 [2]) was “Non-toxic”.
In the case of `C=C(C)[C@@H]1CC[C@](C)(O)[C@H]1CC(C(=O)O)=C(C)C`, the IC50 (RAW264.7 [1]) is reported as 68.4 µM and the Activity (RAW264.7 [2]) is reported as “Non-toxic”.
`CC(C)=C1C[C@@H]2O[C@H](CC[C@]2(C)O)/C(C)=C/C1=O` was tested, and the IC50 (RAW264.7 [1]) was 48.6 µM and the Activity (RAW264.7 [2]) was “Non-toxic”.
In the case of `CC(C)=C1C[C@]2(O)[C@@H](CC[C@@H]2C)[C@@](C)(O)CC1=O`, the IC50 (RAW264.7 [1]) is reported as 92.4 µM and the Activity (RAW264.7 [2]) is reported as “Non-toxic”.
For `CC(C)=C1C[C@@]23O[C@]1(O)C[C@@](C)(O)[C@H]2CC[C@H]3C`, the IC50 (RAW264.7 [1]) was 87.6 µM and the Activity (RAW264.7 [2]) was “Non-toxic”.
For `C/C1=C\[C@H](O)C[C@]2(C)O[C@H]2C(=O)c2c(C)coc2C1`, the IC50 (RAW264.7 [1]) was 78.2 µM and the Activity (RAW264.7 [2]) was “Non-toxic”.
`CC(=O)C(C[C@@H]1[C@H](C(C)=O)CC[C@]1(C)O)=C(C)C` was tested, and the IC50 (RAW264.7 [1]) was 78.7 µM and the Activity (RAW264.7 [2]) was “Non-toxic”.
With `C[C@]12CCC(=O)C=C1CC[C@@H]1[C@@H]2[C@@H](O)C[C@@]2(C)[C@H]1CC[C@]2(O)C(=O)CO` [HYDROCORTISONE] the IC50 (RAW264.7 [1]) was 51.4 µM.
For `CC1=C2C[C@H]3[C@@](C)(O)CC[C@@]34O[C@@]2(C[C@]4(C)O)OC1=O`, the IC50 (RAW264.7 [1]) was 7.6 µM and the Activity (RAW264.7 [2]) was “Non-toxic”.
`C=C(C)[C@H]1CC[C@](C)(O)[C@H]1CC(C(=O)O)=C(C)C` was tested, and the IC50 (RAW264.7 [1]) was 66.5 µM and the Activity (RAW264.7 [2]) was “Non-toxic”.

— ChEMBL document CHEMBL3351393, “iNOS inhibitory activity of sesquiterpenoids and a monoterpenoid from the rhizomes of Curcuma wenyujin” (J Nat Prod, 2014)
